Data: ChEMBL document CHEMBL4138152, “Exploring the tetrahydroisoquinoline thiohydantoin scaffold blockade the androgen receptor as potent anti-prostate cancer agents” (Eur J Med Chem, 2018)
Activity calls are given as the source filed them. The rule behind the calls is not given here.

How the values were obtained:
LNCaP = assay: Antiproliferative activity against human LNCAP cells after 3 days by MTT assay; type: functional, cell-based; settings: 72 h
In short: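 LNCaP cells kept in RPMI-1640 with 10% FBS, 37 °C, 5% CO2. Seeded at 10,000 cells/well and left 24 h. Serial dilutions of compound or DMSO added, then 3 d incubation. MTT (5 mg/mL) added for 4 h, crystals dissolved in DMSO, absorbance read at 492 nm. Triplicate or more; IC50 reported as mean.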

DU-145 = assay: Antiproliferative activity against human DU145 cells after 3 days by MTT assay; type: functional, cell-based; settings: DU-145, 72 h
In short: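 DU145 cells kept in RPMI-1640 with 10% FBS, 37 °C, 5% CO2. Seeded at 7,000 cells/well and left 24 h. Serial dilutions of compound or DMSO added, then 3 d incubation. MTT (5 mg/mL) added for 4 h, formazan dissolved in DMSO, absorbance read at 492 nm. Triplicate or more; IC50 reported as mean.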

[1] = biological target: T1, Androgen receptor (Homo sapiens) (UniProt P10275); settings: at 10 µM
T1 sequence (whole entry): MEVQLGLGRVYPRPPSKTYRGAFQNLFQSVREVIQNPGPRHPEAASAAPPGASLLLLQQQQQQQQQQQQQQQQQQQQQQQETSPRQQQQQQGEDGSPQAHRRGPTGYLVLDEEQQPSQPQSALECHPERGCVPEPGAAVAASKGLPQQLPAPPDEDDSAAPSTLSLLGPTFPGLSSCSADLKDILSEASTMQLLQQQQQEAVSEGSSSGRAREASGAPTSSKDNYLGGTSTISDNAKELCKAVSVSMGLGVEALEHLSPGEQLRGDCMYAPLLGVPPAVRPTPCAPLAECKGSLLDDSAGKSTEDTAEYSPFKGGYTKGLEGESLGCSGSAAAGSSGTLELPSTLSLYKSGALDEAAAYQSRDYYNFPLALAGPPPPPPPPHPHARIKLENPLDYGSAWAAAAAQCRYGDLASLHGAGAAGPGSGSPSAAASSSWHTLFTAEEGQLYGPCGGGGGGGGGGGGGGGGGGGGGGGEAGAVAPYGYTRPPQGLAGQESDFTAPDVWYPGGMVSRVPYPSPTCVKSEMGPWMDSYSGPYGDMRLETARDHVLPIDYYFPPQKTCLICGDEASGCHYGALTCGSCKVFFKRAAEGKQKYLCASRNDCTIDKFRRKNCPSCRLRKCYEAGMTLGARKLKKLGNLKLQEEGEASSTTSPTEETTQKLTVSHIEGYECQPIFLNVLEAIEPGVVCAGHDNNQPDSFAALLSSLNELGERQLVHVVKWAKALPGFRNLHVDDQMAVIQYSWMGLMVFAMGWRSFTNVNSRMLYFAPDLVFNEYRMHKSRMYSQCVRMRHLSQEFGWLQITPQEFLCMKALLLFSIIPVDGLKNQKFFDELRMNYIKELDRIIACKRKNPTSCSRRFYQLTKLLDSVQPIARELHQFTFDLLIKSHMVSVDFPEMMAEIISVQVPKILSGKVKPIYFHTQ

Androgen receptor = biological target: T2, Androgen receptor (Homo sapiens, UniProt P10275); type: cell-based
T2 sequence (P10275 whole entry): T1 sequence (whole entry)

[2] = AUC (0 to t) in rat administered via gavage by HPLC-MS/MS method; type: ADME, organism-based; settings: in vivo, po
In short: (§1)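 Rats 180–220 g, n = 3 per group; compound dissolved in water, single gavage dose of 5.0 mg/kg. Plasma quantified by HPLC-MS/MS. Parameters derived from mean plasma concentration by noncompartmental analysis.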

[3] = Elimination half life in rat administered via gavage by HPLC-MS/MS method; type: ADME, organism-based; settings: in vivo, po, read-out: beta t1/2 (converted); in short: as §1
[4] = Tmax in rat administered via gavage by HPLC-MS/MS method; type: ADME, organism-based; settings: in vivo, po; in short: as §1
[5] = Cmax in rat administered via gavage by HPLC-MS/MS method; type: ADME, organism-based; settings: in vivo, po; in short: as §1
[6] = Clearance in rat administered via gavage by HPLC-MS/MS method; type: ADME, organism-based; settings: in vivo, po; in short: as §1
[7] = biological target: T1, Androgen receptor (Homo sapiens); settings: at 10 µM; remark: listed apart in the source

Structure (SMILES) | IC50 (LNCaP) [µM] | IC50 (DU-145) [µM] | inhibition [1] | IC50 (Androgen receptor) [µM] | AUC(0-t) [2] [ng·h/mL] | half-life [3] [h] | Tmax [4] [h] | Cmax [5] [ng/mL] | CL/F [6] [mL/min/kg] | inhibition [7]
CNC(=O)c1cc2c(cc1F)CC1C(=O)N(c3ccc(C#N)c(F)c3)C(=S)N1C2 (stereo unspecified) | 116 | 85.4 | 26.7% | – | – | – | – | – | – | –
CCCC(=O)Nc1ccc2c(c1)CN1C(=S)N(c3ccc(C#N)c(C(F)(F)F)c3)C(=O)C1C2 (stereo unspecified) | 10.8 | > 200 | 45.5% | – | – | – | – | – | – | –
CCOc1ccc2c(c1)CN1C(=S)N(c3ccc(C#N)c(C(F)(F)F)c3)C(=O)C1C2 (stereo unspecified) | 22.6 | 40.9 | 47.1% | – | – | – | – | – | – | –
CNC(=O)c1cc2c(cc1F)CC1C(=O)N(c3ccc(C#N)c(C(F)(F)F)c3)C(=S)N1C2 (stereo unspecified) | 28.1 | > 200 | 47.1% | – | – | – | – | – | – | –
CCCOc1ccc2c(c1)CN1C(=S)N(c3ccc(C#N)c(C(F)(F)F)c3)C(=O)C1C2 (stereo unspecified) | 11.6 | 62.3 | 54% | – | – | – | – | – | – | –
N#Cc1ccc(N2C(=O)C3Cc4ccc([N+](=O)[O-])cc4CN3C2=S)cc1C(F)(F)F (stereo unspecified) | 43 | > 200 | 59.8% | – | – | – | – | – | – | –
N#Cc1ccc(N2C(=O)C3Cc4cc(N)ccc4CN3C2=S)cc1C(F)(F)F (stereo unspecified) | 73 | > 200 | 14.2% | – | – | – | – | – | – | –
COc1c(Br)cc2c(c1Br)CN1C(=S)N(c3ccc(C#N)c(C(F)(F)F)c3)C(=O)C1C2 (stereo unspecified) | 19.1 | 33.8 | 4.6% | – | – | – | – | – | – | –
COc1ccc2c(c1)CN1C(=S)N(c3ccc(C#N)c(C(F)(F)F)c3)C(=O)C1C2 (stereo unspecified) | 100 | 60.4 | inactive | – | – | – | – | – | – | –
N#Cc1ccc(N2C(=O)C3Cc4cc(I)c(O)c(I)c4CN3C2=S)cc1C(F)(F)F (stereo unspecified) | 16.3 | 22.1 | 27.3% | – | – | – | – | – | – | –
CC12Cc3ccccc3CN1C(=S)N(c1ccc(C#N)c(C(F)(F)F)c1)C2=O (stereo unspecified) | 65.3 | > 200 | 26.2% | – | – | – | – | – | – | –
N#Cc1ccc(N2C(=O)C3Cc4ccc(OC5CCCCC5)cc4CN3C2=S)cc1C(F)(F)F (stereo unspecified) | 8.5 | 98.1 | 61.6% | – | – | – | – | – | – | –
CCC(=O)Nc1ccc2c(c1)CN1C(=S)N(c3ccc(C#N)c(C(F)(F)F)c3)C(=O)C1C2 (stereo unspecified) | 19.5 | > 200 | 4.5% | – | – | – | – | – | – | –
N#Cc1ccc(N2C(=O)C3Cc4ccccc4N3C2=S)cc1C(F)(F)F (stereo unspecified) | 15.3 | – | – | 18.7 | 2860 | 10.4 | 2 | 452 | 26.5 | –
N#Cc1ccc(N2C(=O)C3Cc4ccccc4CN3C2=S)cc1C(F)(F)F (stereo unspecified) | 31.1 | > 200 | 89% | – | 3860 | 5.13 | 2 | 387 | 20.5 | –
CC(=O)Nc1ccc2c(c1)CN1C(=S)N(c3ccc(C#N)c(C(F)(F)F)c3)C(=O)C1C2 (stereo unspecified) | 83.8 | > 200 | 25% | – | – | – | – | – | – | –

Structure (SMILES) | IC50 (LNCaP) [µM] | IC50 (DU-145) [µM] | inhibition [1] | IC50 (Androgen receptor) [µM] | AUC(0-t) [2] [ng·h/mL] | half-life [3] [h] | Tmax [4] [h] | Cmax [5] [ng/mL] | CL/F [6] [mL/min/kg] | inhibition [7]
N#Cc1ccc(N2C(=O)C3Cc4ccc(O)cc4CN3C2=S)cc1C(F)(F)F (stereo unspecified) | 50.7 | > 200 | 85.7% | – | – | – | – | – | – | –
N#Cc1ccc(N2C(=O)C3Cc4cc([N+](=O)[O-])ccc4CN3C2=S)cc1C(F)(F)F (stereo unspecified) | 56.4 | > 200 | inactive | – | – | – | – | – | – | –
N#Cc1ccc(N2C(=O)C3Cc4ccc(N)cc4CN3C2=S)cc1C(F)(F)F (stereo unspecified) | 18.9 | 89.7 | 37.8% | – | – | – | – | – | – | –
CC(C)(C)C(=O)Nc1ccc2c(c1)CN1C(=S)N(c3ccc(C#N)c(C(F)(F)F)c3)C(=O)C1C2 (stereo unspecified) | 21.2 | 83.2 | inactive | – | – | – | – | – | – | –
CNC(=O)c1ccc(N2C(=S)N(c3ccc(C#N)c(C(F)(F)F)c3)C(=O)C2(C)C)cc1F [ENZALUTAMIDE] | 12.5 | 46.1 | – | – | – | – | – | – | – | –
N#Cc1ccc(N2C(=O)C3Cc4ccccc4CN3C2=S)cc1F (stereo unspecified) | 70.3 | 37.1 | inactive | – | – | – | – | – | – | –
CCOC(=O)Nc1ccc2c(c1)CN1C(=S)N(c3ccc(C#N)c(C(F)(F)F)c3)C(=O)C1C2 (stereo unspecified) | 6.3 | 90.1 | 45.4% | – | 7030 | 34.4 | 2 | 641 | 9.5 | –
CCCCS(=O)(=O)Nc1ccc2c(c1)CN1C(=S)N(c3ccc(C#N)c(C(F)(F)F)c3)C(=O)C1C2 (stereo unspecified) | 3.12 | > 200 | 29.5% | – | – | – | – | – | – | –
N#Cc1ccc(N2C(=O)C3Cc4cc(Cl)c(O)c(Cl)c4CN3C2=S)cc1C(F)(F)F (stereo unspecified) | 14 | 17.1 | 36% | – | – | – | – | – | – | –
CCOC(=O)CCCOc1ccc2c(c1)CN1C(=S)N(c3ccc(C#N)c(C(F)(F)F)c3)C(=O)C1C2 (stereo unspecified) | 18.8 | 15.4 | 43.9% | – | – | – | – | – | – | –
CCOC(=O)Nc1cc2c(cc1F)CC1C(=O)N(c3ccc(C#N)c(C(F)(F)F)c3)C(=S)N1C2 (stereo unspecified) | 13.4 | > 200 | 85.1% | 7.39 | 30000 | 24.7 | 4 | 2290 | 2.43 | Active
CCOC(=O)CCCOc1c(Br)cc2c(c1Br)CN1C(=S)N(c3ccc(C#N)c(C(F)(F)F)c3)C(=O)C1C2 (stereo unspecified) | 6.3 | 21.9 | inactive | – | – | – | – | – | – | –
CS(=O)(=O)Nc1ccc2c(c1)CN1C(=S)N(c3ccc(C#N)c(C(F)(F)F)c3)C(=O)C1C2 (stereo unspecified) | 31.1 | > 200 | 13.6% | – | – | – | – | – | – | –
N#Cc1ccc(N2C(=O)C3Cc4cc(Br)c(O)c(Br)c4CN3C2=S)cc1C(F)(F)F (stereo unspecified) | 11.1 | 11.4 | 6.1% | – | – | – | – | – | – | –
CC(C)COc1ccc2c(c1)CN1C(=S)N(c3ccc(C#N)c(C(F)(F)F)c3)C(=O)C1C2 (stereo unspecified) | 10.6 | 52.6 | 61.5% | – | – | – | – | – | – | –
CC(C)Oc1ccc2c(c1)CN1C(=S)N(c3ccc(C#N)c(C(F)(F)F)c3)C(=O)C1C2 (stereo unspecified) | 8.6 | 91.6 | 45.4% | – | – | – | – | – | – | –
